Source: article PMC2441798 (Nucleic Acids Research, 2008)
Peptide text beside a SMILES is read from it.

Key:
PlcRI'II = assay: plcA'-lacZ β-galactosidase assay, chimeric PlcRI'II; type: cell-based, Bacillus thuringiensis; conditions: 2 µM heptapeptide, 1 h, PlcRI'II chimera
Procedure, shortened: (§1)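 Reporter strain Bacillus 407 (plcA′Z ΔplcR–papR), which carries a plcA promoter–lacZ fusion, was complemented with pHT304-based plasmids carrying modified plcR genes under their own promoter. Cultures were grown in LB without antibiotics at 37°C with vigorous shaking to stationary-phase onset (OD600 3 ± 0.3), then split into 12 ml fractions. Synthetic peptide was added to 2 µM final for 1 h. β-galactosidase was assayed on 2 ml pellets, with at least three repeats.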

PlcRII = assay: plcA'-lacZ β-galactosidase assay in 407; type: cell-based, Bacillus thuringiensis; conditions: 2 µM peptide, 1 h
Procedure, shortened: (§2)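 Reporter strain 407 (plcA′Z ΔplcR–papR), carrying plcR on plasmid pHT304 under its own promoter, grown in LB without antibiotics at 37°C with vigorous shaking to stationary-phase onset T0 (OD600 3 ± 0.3). Cultures split into 12 ml fractions. Cognate synthetic PapR penta- or heptapeptide added at 2 µM final, then 1 h incubation. 2 ml pelleted for β-galactosidase assay. Each assay run at least three times.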

PlcRA278K = assay: plcA'-lacZ β-galactosidase assay, PlcRA278K mutant; type: cell-based, Bacillus thuringiensis; conditions: 2 µM heptapeptide, 1 h; similar to PlcRI'II response
Procedure, shortened: as §1

PlcR = target: T1, PlcR (Bacillus thuringiensis, UniProt Q45782); assay: Steady-state fluorescence anisotropy binding titrations
T1 sequence (Q45782 1-285): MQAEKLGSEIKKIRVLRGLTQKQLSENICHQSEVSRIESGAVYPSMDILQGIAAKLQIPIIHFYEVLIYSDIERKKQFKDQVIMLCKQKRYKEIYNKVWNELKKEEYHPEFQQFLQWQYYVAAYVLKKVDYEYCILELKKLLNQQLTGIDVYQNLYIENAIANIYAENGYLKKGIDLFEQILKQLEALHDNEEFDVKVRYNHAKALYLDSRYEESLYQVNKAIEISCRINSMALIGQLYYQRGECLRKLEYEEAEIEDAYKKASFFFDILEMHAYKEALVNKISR

PlcRIV = assay: plcA'-lacZ β-galactosidase assay in 407; type: cell-based, Bacillus thuringiensis; conditions: 2 µM peptide, 1 h
Procedure, shortened: as §2

PlcRI'III = assay: plcA'-lacZ β-galactosidase assay, chimeric PlcRI'III; type: cell-based, Bacillus thuringiensis; conditions: 2 µM heptapeptide, 1 h, PlcRI'III chimera
Procedure, shortened: as §1

PlcRIII = assay: plcA'-lacZ β-galactosidase assay in 407; type: cell-based, Bacillus thuringiensis; conditions: 2 µM peptide, 1 h
Procedure, shortened: as §2

## SDMPFEF
PlcRI'II
  activation greater than that of wild-type PlcRI by PapRI: about 2 fold
  activation less than that of PlcRII by PapRII: 2 fold
PlcRII
  activation of plcA'lacZ expression (in words): activated
PlcRA278K
  activation of PlcRA278K (in words): activated

## CC(C)C[C@H](N)C(=O)N1CCC[C@H]1C(=O)N[C@@H](Cc1ccccc1)C(=O)N[C@@H](CCC(=O)O)C(=O)N[C@@H](Cc1ccccc1)C(=O)O [LPFEF] (H-LPFEF-OH)
PlcR
  Kd: 41 µM

## LPFEH
PlcRIV
  activation of plcA'lacZ expression (in words): activated

## NELPFEF
PlcRI'III
  activation of PlcRI'III (in words): partly restores

## CC(C)C[C@H](NC(=O)[C@H](CC(=O)O)NC(=O)[C@H](C)N)C(=O)N1CCC[C@H]1C(=O)N[C@@H](Cc1ccccc1)C(=O)N[C@@H](CCC(=O)O)C(=O)N[C@@H](Cc1ccccc1)C(=O)O [ADLPFEF] (H-ADLPFEF-OH)
PlcR
  Kd: 25 µM

## MPFEF
PlcRII
  activation of plcA'lacZ expression (in words): activated

## VPFEF
PlcRIII
  activation of plcA'lacZ expression (in words): activated

## NEVPFEF
PlcRI'III
  activation of PlcRI'III (in words): not activated
PlcRIII
  activation of plcA'lacZ expression (in words): activated

## SDLPFEH
PlcRIV
  activation of plcA'lacZ expression (in words): activated
